Reference: PMC3748591 (Bioorganic & medicinal chemistry, 2011)

Tests used:
Human SphK1 = Human SphK1 (Homo sapiens, UniProt Q9NYA1); experiment: Sphingosine kinase assay, in vitro inhibition of SphK1; format: biochemical; conditions: initial screen at 100 μM inhibitor
mouse SphK2 = molecular target: T1, mouse SphK2 (Mus musculus, UniProt Q9JIA7); experiment: Sphingosine kinase assay, in vitro inhibition of SphK2; format: biochemical; conditions: initial screen at 100 μM inhibitor
T1 sequence (Q9JIA7 1-617): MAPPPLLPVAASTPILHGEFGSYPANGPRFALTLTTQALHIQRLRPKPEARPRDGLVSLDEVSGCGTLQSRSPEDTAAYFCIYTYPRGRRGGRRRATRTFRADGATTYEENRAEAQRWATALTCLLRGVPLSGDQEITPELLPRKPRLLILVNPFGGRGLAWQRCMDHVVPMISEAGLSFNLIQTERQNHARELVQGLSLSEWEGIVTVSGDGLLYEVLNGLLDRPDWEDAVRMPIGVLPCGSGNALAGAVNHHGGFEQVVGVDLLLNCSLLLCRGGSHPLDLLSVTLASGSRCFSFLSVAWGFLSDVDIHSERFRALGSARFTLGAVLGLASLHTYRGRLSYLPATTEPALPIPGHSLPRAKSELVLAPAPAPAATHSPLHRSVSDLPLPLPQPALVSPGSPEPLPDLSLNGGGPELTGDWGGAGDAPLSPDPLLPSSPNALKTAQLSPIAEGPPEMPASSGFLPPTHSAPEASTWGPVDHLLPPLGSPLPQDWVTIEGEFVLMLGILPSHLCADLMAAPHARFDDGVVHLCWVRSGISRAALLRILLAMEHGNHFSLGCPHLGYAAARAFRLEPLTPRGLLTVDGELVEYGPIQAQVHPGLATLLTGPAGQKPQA

SphK2 = molecular target: T2, SphK2 (Homo sapiens, UniProt Q9NRA0); experiment: FTY720 phosphorylation in intact U937 cells; format: cell-based; conditions: U937 cells exposed to FTY720 and 10 μM inhibitor, 2 h; cell pellet, LC/MS
T2 sequence (Q9NRA0 1-654): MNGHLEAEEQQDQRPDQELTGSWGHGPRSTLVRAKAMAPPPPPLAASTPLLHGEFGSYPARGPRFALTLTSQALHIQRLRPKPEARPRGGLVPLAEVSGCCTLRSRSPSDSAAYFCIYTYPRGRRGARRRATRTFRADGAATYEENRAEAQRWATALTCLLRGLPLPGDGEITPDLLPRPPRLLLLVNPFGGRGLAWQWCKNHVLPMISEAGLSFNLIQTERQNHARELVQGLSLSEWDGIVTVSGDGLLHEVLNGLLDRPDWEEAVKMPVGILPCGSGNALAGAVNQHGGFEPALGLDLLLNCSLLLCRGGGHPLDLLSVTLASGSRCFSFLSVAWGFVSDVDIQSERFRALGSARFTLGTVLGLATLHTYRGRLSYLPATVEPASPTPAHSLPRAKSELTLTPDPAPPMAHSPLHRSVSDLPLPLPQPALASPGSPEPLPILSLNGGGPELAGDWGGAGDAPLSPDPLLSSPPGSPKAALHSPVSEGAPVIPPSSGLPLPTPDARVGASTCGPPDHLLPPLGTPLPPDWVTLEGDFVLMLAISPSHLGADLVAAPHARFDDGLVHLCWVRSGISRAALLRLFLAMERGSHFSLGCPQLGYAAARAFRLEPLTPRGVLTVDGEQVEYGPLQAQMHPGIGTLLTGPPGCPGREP
Summary of the method: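 Cultured U937 cells were given exogenous FTY720 plus 10 μM test compound for 2 h, then pelleted by centrifugation. Pellet FTY720 and FTY720-P were measured by LC/ESI-MS/MS: C18 reverse phase, water/methanol/formic acid gradient, 1 mL/min. MRM was 308.4→255.1 and 388.4→255.1, with C17S1P and C17-sphingosine as internal standards, quantified by peak area. Results are moles per million cells, means ± SD of three independent experiments, unpaired two-tailed t-test.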

U937 cells = experiment: S1P levels in U937 cells; format: cell-based, human; conditions: LC/MS, data not shown
[1] = system: Akt and ERK phosphorylation; experiment: Akt/ERK phosphorylation in U937 cells; format: cell-based, human; conditions: different concentrations, 16 h (legend: 24 h), Western blot
Summary of the method: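 U937 cells pretreated with test compound at a range of concentrations for 24 h (legend; the methods say times "usually 2 h"). Cells were washed in PBS, Dounce-lysed, and equal protein run on 10% SDS–PAGE, then transferred to nitrocellulose. Blots were blocked in 5% milk/TBS pH 7.4 with 0.1% Tween 20, probed 1 h with anti-ERK, p-ERK, Akt, p-Akt and β-actin (1:1000), then HRP anti-IgG (1:2000), with chemiluminescent detection. PD098059 (10 μM) served as ERK positive control.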

Sequence of Human SphK1 (Q9NYA1 whole entry): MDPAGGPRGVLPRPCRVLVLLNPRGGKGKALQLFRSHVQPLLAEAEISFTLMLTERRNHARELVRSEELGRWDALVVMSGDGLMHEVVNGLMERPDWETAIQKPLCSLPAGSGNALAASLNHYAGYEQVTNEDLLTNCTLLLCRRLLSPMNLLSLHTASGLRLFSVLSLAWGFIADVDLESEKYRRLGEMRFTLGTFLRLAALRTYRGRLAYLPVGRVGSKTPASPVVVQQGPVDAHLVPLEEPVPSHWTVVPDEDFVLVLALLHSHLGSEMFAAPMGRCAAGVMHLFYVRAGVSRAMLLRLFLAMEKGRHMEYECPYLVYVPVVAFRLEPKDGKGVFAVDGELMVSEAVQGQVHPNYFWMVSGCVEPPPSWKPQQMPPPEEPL

Structure (SMILES): CCCCCCCCc1ccc(C2CCC(=CC(=O)OC)CC2)cc1 (centres unmarked) [Compound 5, Methyl 2-(4-(4-octylphenyl)cyclohexylidene)acetate]
- inhibition of SphK1, result in words (Human SphK1): inactive against SphK1
- inhibition of SphK2, result in words (mouse SphK2): did not cross the 50% threshold

Structure (SMILES): CCCCCCCCc1ccc(C2CCC(=CCO)CC2)cc1 (centres unmarked) [Compound 6, 2-(4-(4-Octylphenyl)cyclohexylidene)ethanol]
- inhibition of SphK1, result in words (Human SphK1): inactive against SphK1
- inhibition of SphK2, result in words (mouse SphK2): did not cross the 50% threshold

Structure (SMILES): CCCCCCCCc1ccc(C2CCC(O)(C[N+](=O)[O-])CC2)cc1 (centres unmarked) [Compound 7, 1-(Nitromethyl)-4-(4-octylphenyl)cyclohexanol]
- inhibition of SphK1, result in words (Human SphK1): inactive against SphK1
- inhibition of SphK2, result in words (mouse SphK2): did not cross the 50% threshold

Structure (SMILES): CCCCCCCCc1ccc(C2CCC(=NO)CC2)cc1 (centres unmarked) [Compound 8, 4-(4-Octylphenyl)cyclohexanone oxime]
- inhibition of SphK1, result in words (Human SphK1): inactive against SphK1
- inhibition of SphK2, result in words (mouse SphK2): did not cross the 50% threshold

Structure (SMILES): CCCCCCCCc1ccc([C@H]2CC[C@H](O)CC2)cc1 [Compound 9, (1r,4r)-4-(4-Octylphenyl)cyclohexanol]
- inhibition of SphK1, result in words (Human SphK1): inactive against SphK1
- inhibition of SphK2, result in words (mouse SphK2): did not cross the 50% threshold

Structure (SMILES): CCCCCCCCc1ccc([C@H]2CC[C@H]([N+](C)(C)C)CC2)cc1.[I-] [trans-12a, (1r,4r)-N,N,N-trimethyl-4-(4-octylphenyl)cyclohexanaminium iodide]
- accumulation of FTY720 in cells (SphK2): exaggerated the accumulation
- production of FTY720-P (SphK2): significantly suppressed
- S1P levels (U937 cells): no change
- Akt phosphorylation [1]: dose-dependent decrease
- ERK phosphorylation [1]: quantitatively inhibited

Structure (SMILES): CCCCCCCCc1ccc([C@H]2CC[C@H]([N+](C)(C)CCC)CC2)cc1.[I-] [trans-12b, (1r,4r)-N,N-Dimethyl-4-(4-octylphenyl)-N-propylcyclohexanaminium iodide]
- accumulation of FTY720 in cells (SphK2): exaggerated the accumulation
- production of FTY720-P (SphK2): significantly suppressed
- S1P levels (U937 cells): no change
- Akt phosphorylation [1]: complete disappearance of p-Akt band
- ERK phosphorylation [1]: quantitatively inhibited
